What was measured:
Type in all cases: ADME, organism-based
Mus musculus [1] = assay: Biodistribution of radioactivity in normal mice (ICR) spleen after 2 hours of intravenous injection of [125I]-16(IMPY); conditions: in vivo
Outline: (§1)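 Male ICR mice, 2-3 months old, 20-30 g, under ether anesthesia, given 0.15 mL of 0.1% bovine serum albumin solution containing the [125I] tracer into the tail vein. Killed by cardiac excision at set times after injection. Organs removed and weighed, then gamma-counted. % dose per organ computed against diluted aliquots of the injected material.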

Mus musculus [2] = assay: Biodistribution of radioactivity in normal mice (ICR) spleen after 2 minutes of intravenous injection of [125I]-16(IMPY); conditions: in vivo; outline: as §1
Mus musculus [3] = assay: Biodistribution of radioactivity in normal mice (ICR) spleen after 24 hours of intravenous injection of [125I]-16(IMPY); conditions: in vivo; outline: as §1
Mus musculus [4] = assay: Biodistribution of radioactivity in normal mice (ICR) spleen after 30 minutes of intravenous injection of [125I]-16(IMPY); conditions: in vivo, 0.5 h; outline: as §1
Mus musculus [5] = assay: Biodistribution of radioactivity in normal mice (ICR) spleen after 6 hours of intravenous injection of [125I]-16(IMPY); conditions: in vivo; outline: as §1
Mus musculus [6] = assay: Biodistribution of radioactivity in normal mice blood after 1 hour of intravenous injection of [125I]-16(IMPY); conditions: in vivo; outline: as §1
Mus musculus [7] = assay: Biodistribution of radioactivity in normal mice blood after 2 hours of intravenous injection of [125I]-16(IMPY); conditions: in vivo; outline: as §1
Mus musculus [8] = assay: Biodistribution of radioactivity in normal mice blood after 2 minutes of intravenous injection of [125I]-16(IMPY); conditions: in vivo
Outline: (§2)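 Male ICR mice (2-3 months old, 20-30 g) under ether anesthesia; 0.15 mL of 0.1% bovine serum albumin solution containing the iodine-125 tracer injected into the tail vein. Mice killed by cardiac excision at set times. Organs removed, weighed and gamma-counted. Percent dose per organ derived against diluted aliquots of the injectate.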

Mus musculus [9] = assay: Biodistribution of radioactivity in normal mice blood after 24 hours of intravenous injection of [125I]-16(IMPY); conditions: in vivo; outline: as §2
Mus musculus [10] = assay: Biodistribution of radioactivity in normal mice blood after 30 minutes of intravenous injection of [125I]-16(IMPY); conditions: in vivo, 0.5 h; outline: as §2
Mus musculus [11] = assay: Biodistribution of radioactivity in normal mice blood after 6 hours of intravenous injection of [125I]-16(IMPY); conditions: in vivo; outline: as §2
Mus musculus [12] = assay: Biodistribution of radioactivity in normal mice (ICR) brain after 1 hour of intravenous injection of [125I]-16(IMPY); conditions: in vivo; outline: as §1
Mus musculus [13] = assay: Biodistribution of radioactivity in normal mice (ICR) brain after 2 hours of intravenous injection of [125I]-16(IMPY); conditions: in vivo; outline: as §1
Mus musculus [14] = assay: Biodistribution of radioactivity in normal mice (ICR) brain after 2 minutes of intravenous injection of [125I]-16(IMPY); conditions: in vivo; outline: as §1
Mus musculus [15] = assay: Biodistribution of radioactivity in normal mice (ICR) brain after 24 hours of intravenous injection of [125I]-16(IMPY); conditions: in vivo; outline: as §1
Mus musculus [16] = assay: Biodistribution of radioactivity in normal mice (ICR) brain after 30 minutes of intravenous injection of [125I]-16(IMPY); conditions: in vivo, 0.5 h; outline: as §1
Mus musculus [17] = assay: Biodistribution of radioactivity in normal mice (ICR) brain after 6 hours of intravenous injection of [125I]-16(IMPY); conditions: in vivo; outline: as §1
Mus musculus [18] = assay: Biodistribution of radioactivity in normal mice (ICR) heart after 2 hours of intravenous injection of [125I]-16(IMPY); conditions: in vivo; outline: as §1
Mus musculus [19] = assay: Biodistribution of radioactivity in normal mice (ICR) heart after 2 minutes of intravenous injection of [125I]-16(IMPY); conditions: in vivo; outline: as §1
Mus musculus [20] = assay: Biodistribution of radioactivity in normal mice (ICR) heart after 24 hours of intravenous injection of [125I]-16(IMPY); conditions: in vivo; outline: as §1
Mus musculus [21] = assay: Biodistribution of radioactivity in normal mice (ICR) heart after 30 minutes of intravenous injection of [125I]-16(IMPY); conditions: in vivo, 0.5 h; outline: as §1
Mus musculus [22] = assay: Biodistribution of radioactivity in normal mice (ICR) heart after 6 hours of intravenous injection of [125I]-16(IMPY); conditions: in vivo; outline: as §1
Mus musculus [23] = assay: Biodistribution of radioactivity in normal mice (ICR) kidney after 1 hour of intravenous injection of [125I]-16(IMPY); conditions: in vivo; outline: as §1
Mus musculus [24] = assay: Biodistribution of radioactivity in normal mice (ICR) kidney after 2 hours of intravenous injection of [125I]-16(IMPY); conditions: in vivo; outline: as §1
Mus musculus [25] = assay: Biodistribution of radioactivity in normal mice (ICR) kidney after 2 minutes of intravenous injection of [125I]-16(IMPY); conditions: in vivo; outline: as §1
Mus musculus [26] = assay: Biodistribution of radioactivity in normal mice (ICR) kidney after 24 hours of intravenous injection of [125I]-16(IMPY); conditions: in vivo; outline: as §1
Mus musculus [27] = assay: Biodistribution of radioactivity in normal mice (ICR) heart after 1 hour of intravenous injection of [125I]-16(IMPY); conditions: in vivo; outline: as §1

Structure (SMILES): CN(C)c1ccc(-c2cn3cc(I)ccc3n2)cc1
- Dose/organ (Mus musculus [1]): 0.05%
- Dose/organ (Mus musculus [2]): 0.4%
- Dose/organ (Mus musculus [3]): 0.01%
- Dose/organ (Mus musculus [4]): 0.09%
- Dose/organ (Mus musculus [5]): 0.04%
- Dose/organ (Mus musculus [6]): 2.5%
- Dose/organ (Mus musculus [7]): 1.82%
- Dose/organ (Mus musculus [8]): 6.41%
- Dose/organ (Mus musculus [9]): 0.18%
- Dose/organ (Mus musculus [10]): 2.44%
- Dose/organ (Mus musculus [11]): 1.4%
- Dose/organ (Mus musculus [12]): 0.21%
- Dose/organ (Mus musculus [13]): 0.14%
- Dose/organ (Mus musculus [14]): 2.88%
- Dose/organ (Mus musculus [15]): 0.02%
- Dose/organ (Mus musculus [16]): 0.26%
- Dose/organ (Mus musculus [17]): 0.06%
- Dose/organ (Mus musculus [18]): 0.08%
- Dose/organ (Mus musculus [19]): 0.79%
- Dose/organ (Mus musculus [20]): 0.01%
- Dose/organ (Mus musculus [21]): 0.16%
- Dose/organ (Mus musculus [22]): 0.04%
- Dose/organ (Mus musculus [23]): 1.17%
- Dose/organ (Mus musculus [24]): 0.53%
- Dose/organ (Mus musculus [25]): 4.75%
- Dose/organ (Mus musculus [26]): 0.05%
- Dose/organ (Mus musculus [27]): 0.12%
